In article PMC4269301 (International journal of peptide research and therapeutics, 2014):
Square brackets hold non-standard residues; d marks the D form. Peptide text beside a SMILES is read from it. Nle = CCCC[C@H](N)C(=O)O

Assays:
[1] = biological target: GRK5 (Homo sapiens, UniProt P34947); test: GRK5 phosphorylation of light-activated rhodopsin; assay type: biochemical
[2] = system: GRK6; settings: ref previous study of the α9 peptide (Baameur et al. 2010); cited from earlier work
[3] = system: adenylyl cyclase (AC); test: Adenylyl cyclase activity in membranes from WT-β2AR cells; assay type: biochemical; settings: 100 μM peptide, 10 min, 30 °C
[4] = system: GRK site pS-(355,356) of the β2AR in WT-β2AR cells; test: Intact-cell GRK site phosphorylation of the β2AR; assay type: cell-based; settings: 100 μM, 20 min pretreatment, 20 nM ISO
[5] = system: PKA site pS-262 of the β2AR in WT-β2AR cells; test: Intact-cell PKA site phosphorylation of the β2AR; assay type: cell-based; settings: 100 μM, 20 min pretreatment, 20 nM ISO
Outline: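 HEK293 cells stably expressing FLAG-β2AR (2–4 pmol/mg) on poly-L-lysine; 20 min with 100 μM TAT-tagged peptide, TAT or DMSO, then 20 nM ISO in 0.1 mM ascorbate/1 mM thiourea pH 7, or carrier, 5 min at 37 °C. Lysates on 12 % SDS-PAGE, immunoblot anti-pS262, reprobed anti-C-tail for normalisation. ≥4 experiments in duplicate, % of control.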

Chain of GRK5 (P34947 whole entry): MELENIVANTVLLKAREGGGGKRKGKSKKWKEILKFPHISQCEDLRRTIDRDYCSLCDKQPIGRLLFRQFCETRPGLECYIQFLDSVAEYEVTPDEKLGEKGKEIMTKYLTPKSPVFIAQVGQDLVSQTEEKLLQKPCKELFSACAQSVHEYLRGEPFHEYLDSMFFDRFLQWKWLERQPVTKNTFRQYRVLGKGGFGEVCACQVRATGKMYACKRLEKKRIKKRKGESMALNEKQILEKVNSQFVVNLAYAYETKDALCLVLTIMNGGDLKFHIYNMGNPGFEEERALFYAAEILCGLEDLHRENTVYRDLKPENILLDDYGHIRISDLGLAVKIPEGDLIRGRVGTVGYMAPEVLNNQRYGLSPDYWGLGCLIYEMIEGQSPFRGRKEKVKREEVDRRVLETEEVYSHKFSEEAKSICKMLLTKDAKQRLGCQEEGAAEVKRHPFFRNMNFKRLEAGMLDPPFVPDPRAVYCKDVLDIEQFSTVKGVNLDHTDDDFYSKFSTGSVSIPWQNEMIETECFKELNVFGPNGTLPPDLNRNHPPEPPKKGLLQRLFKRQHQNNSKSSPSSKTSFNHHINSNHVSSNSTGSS

Row | Structure (SMILES) | IC50 [1] [µM] | inhibition at 100 µM ([1]; read-out: % Inhibition (100 μM) of GRK5 phosphorylation of rhodopsin) [%] | Inhibition of GRK6 (previous study) [2] | Effect on ISO-stimulated AC activity ([3]; 1 μM ISO) | Effect on FSK-stimulated AC activity ([3]; 20 μM FSK) | Effect on GRK phosphorylation of β2AR in intact cells [4] | Effect on PKA site (S262) phosphorylation of the β2AR in intact cells [5]
1 | CCCC[C@H](NC(=O)[C@H](CO)NC(C)=O)C(=O)N[C@@H](Cc1ccccc1)C(=O)N[C@@H](Cc1ccccc1)C(=O)N[C@@H](CC(=O)O)C(=O)N[C@@H](CCCNC(=N)N)C(=O)N[C@@H](Cc1ccccc1)C(=O)N[C@@H](CC(C)C)C(=O)N[C@@H](CCC(N)=O)C(=O)N[C@@H](Cc1c[nH]c2ccccc12)C(=O)N[C@@H](CCCCN)C(=O)N[C@@H](Cc1c[nH]c2ccccc12)C(=O)N[C@@H](CC(C)C)C(=O)N[C@@H](CCC(=O)O)C(=O)N[C@@H](CCCNC(=N)N)C(N)=O [α9 (164–178)] (Ac-S[Nle]FFDRFLQWKWLER-NH2) | 15.9 ± 4.3 | 89 | no inhibition |  |  |  | 
2 | CC(=O)NCC(=O)N[C@@H](CCCNC(=N)N)C(=O)N[C@@H](CCCCN)C(=O)N[C@@H](CCCCN)C(=O)N[C@@H](CCCNC(=N)N)C(=O)N[C@@H](CCCNC(=N)N)C(=O)N[C@@H](CCC(N)=O)C(=O)N[C@@H](CCCNC(=N)N)C(=O)N[C@@H](CCCNC(=N)N)C(=O)N[C@@H](CCCNC(=N)N)C(=O)N1CCC[C@H]1C(=O)N1CCC[C@H]1C(=O)N[C@@H](CCC(N)=O)C(N)=O [TAT] |  |  |  | without effect | without effect | did not inhibit | did not inhibit
